Data reported in ChEMBL document CHEMBL1145427, “Quick assembly of 1,4-diphenyltriazoles as probes targeting beta-amyloid aggregates in Alzheimer's disease” (J Med Chem, 2007).
pKi: −log10 of the molar value.

What was measured:
[1] = Displacement of [125I]IMPY from beta amyloid protein plaques in Alzheimer's disease patient brain; parameters: species or system Homo sapiens
Procedure, shortened: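 Competition binding to pooled gray-matter homogenates from four AD brains (approximately 100 mg wet tissue/mL in PBS pH 7.4; 20–50 μg per tube). [125I]2 at 0.04–0.06 nM; inhibitors 10^-5–10^-10 M in PBS with 0.1% BSA; final volume 1 mL. Nonspecific binding with 600 nM 2. Incubated 37 °C, 2 h; GF/B filtration, gamma counting. Ki from nonlinear regression.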

Zone of skin [2] = test: Biodistribution in ICR mouse skin at 5 to 10 uCi, iv after 2 hrs; type: ADME, organism-based; conditions: in vivo
Procedure, shortened: (§1)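 Male ICR mice (22–25 g) under isoflurane anesthesia; [125I] or [18F] tracer (5–10 μCi) in 0.15 mL of 0.1% bovine serum albumin solution injected into the tail vein. Groups of n = 3 per time point, killed by cervical dislocation. Organs removed, weighed and gamma-counted against diluted aliquots of injected dose, giving % dose/organ and % ID/g. Total blood activity assumed as 7% of body weight.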

Heart [3] = test: Biodistribution in ICR mouse heart at 5 to 10 uCi, iv after 1 hr; type: ADME, organism-based; conditions: in vivo; procedure, shortened: as §1
Liver [4] = test: Biodistribution in ICR mouse liver at 5 to 10 uCi, iv after 1 hr; type: ADME, organism-based; conditions: in vivo; procedure, shortened: as §1
Liver [5] = test: Biodistribution in ICR mouse liver at 5 to 10 uCi, iv after 30 mins; type: ADME, organism-based; conditions: in vivo, 0.5 h; procedure, shortened: as §1
Liver [6] = test: Biodistribution in ICR mouse liver at 5 to 10 uCi, iv after 2 hrs; type: ADME, organism-based; conditions: in vivo; procedure, shortened: as §1
Heart [7] = test: Biodistribution in ICR mouse heart at 5 to 10 uCi, iv after 2 mins; type: ADME, organism-based; conditions: in vivo; procedure, shortened: as §1
Lung [8] = test: Biodistribution in ICR mouse lung at 5 to 10 uCi, iv after 30 mins; type: ADME, organism-based; conditions: in vivo, 0.5 h; procedure, shortened: as §1
Lung [9] = test: Biodistribution in ICR mouse lung at 5 to 10 uCi, iv after 2 mins; type: ADME, organism-based; conditions: in vivo; procedure, shortened: as §1
Blood [10] = test: Biodistribution in ICR mouse blood at 5 to 10 uCi, iv after 2 hrs; type: ADME, organism-based; conditions: in vivo; procedure, shortened: as §1
Blood [11] = test: Biodistribution in ICR mouse blood at 5 to 10 uCi, iv after 2 mins; type: ADME, organism-based; conditions: in vivo; procedure, shortened: as §1
Thyroid gland [12] = test: Biodistribution in ICR mouse thyroid at 5 to 10 uCi, iv after 2 mins; type: ADME, organism-based; conditions: in vivo; procedure, shortened: as §1
Kidney [13] = test: Biodistribution in ICR mouse kidney at 5 to 10 uCi, iv after 1 hr; type: ADME, organism-based; conditions: in vivo; procedure, shortened: as §1
Blood [14] = test: Biodistribution in ICR mouse blood at 5 to 10 uCi, iv after 1 hr; type: ADME, organism-based; conditions: in vivo; procedure, shortened: as §1
Muscle tissue [15] = test: Biodistribution in ICR mouse muscle at 5 to 10 uCi, iv after 2 hrs; type: ADME, organism-based; conditions: in vivo; procedure, shortened: as §1
Kidney [16] = test: Biodistribution in ICR mouse kidney at 5 to 10 uCi, iv after 2 hrs; type: ADME, organism-based; conditions: in vivo; procedure, shortened: as §1
Brain [17] = test: Biodistribution in ICR mouse brain at 5 to 10 uCi, iv after 2 mins; type: ADME, organism-based; conditions: in vivo; procedure, shortened: as §1
Thyroid gland [18] = test: Biodistribution in ICR mouse thyroid at 5 to 10 uCi, iv after 2 hrs; type: ADME, organism-based; conditions: in vivo; procedure, shortened: as §1
[19] = Partition coefficient, log P of the compound; type: physicochemical; conditions: octanol/water
Procedure, shortened: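 [125I] or [18F] tracer mixed with 3 g each of 1-octanol and 0.1 M phosphate buffer pH 7.4. Vortexed 3 min at room temperature, then centrifuged 5 min. Two 0.5 g samples from each layer counted; PC is the ratio of cpm/g in octanol to cpm/g in buffer. The octanol layer was repartitioned until values were consistent.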

Spleen [20] = test: Biodistribution in ICR mouse spleen at 5 to 10 uCi, iv after 30 mins; type: ADME, organism-based; conditions: in vivo, 0.5 h; procedure, shortened: as §1
Muscle tissue [21] = test: Biodistribution in ICR mouse muscle at 5 to 10 uCi, iv after 30 mins; type: ADME, organism-based; conditions: in vivo, 0.5 h; procedure, shortened: as §1
Spleen [22] = test: Biodistribution in ICR mouse spleen at 5 to 10 uCi, iv after 2 hrs; type: ADME, organism-based; conditions: in vivo; procedure, shortened: as §1
Zone of skin [23] = test: Biodistribution in ICR mouse skin at 5 to 10 uCi, iv after 1 hr; type: ADME, organism-based; conditions: in vivo; procedure, shortened: as §1
Spleen [24] = test: Biodistribution in ICR mouse spleen at 5 to 10 uCi, iv after 1 hr; type: ADME, organism-based; conditions: in vivo; procedure, shortened: as §1
Blood [25] = test: Biodistribution in ICR mouse blood at 5 to 10 uCi, iv after 30 mins; type: ADME, organism-based; conditions: in vivo, 0.5 h; procedure, shortened: as §1
Zone of skin [26] = test: Biodistribution in ICR mouse skin at 5 to 10 uCi, iv after 2 mins; type: ADME, organism-based; conditions: in vivo; procedure, shortened: as §1
Zone of skin [27] = test: Biodistribution in ICR mouse skin at 5 to 10 uCi, iv after 30 mins; type: ADME, organism-based; conditions: in vivo, 0.5 h; procedure, shortened: as §1
Kidney [28] = test: Biodistribution in ICR mouse kidney at 5 to 10 uCi, iv after 30 mins; type: ADME, organism-based; conditions: in vivo, 0.5 h; procedure, shortened: as §1
Thyroid gland [29] = test: Biodistribution in ICR mouse thyroid at 5 to 10 uCi, iv after 1 hr; type: ADME, organism-based; conditions: in vivo; procedure, shortened: as §1
Muscle tissue [30] = test: Biodistribution in ICR mouse muscle at 5 to 10 uCi, iv after 1 hr; type: ADME, organism-based; conditions: in vivo; procedure, shortened: as §1
Brain [31] = test: Biodistribution in ICR mouse brain at 5 to 10 uCi, iv after 30 mins; type: ADME, organism-based; conditions: in vivo, 0.5 h; procedure, shortened: as §1
Brain [32] = test: Biodistribution in ICR mouse brain at 5 to 10 uCi, iv after 2 hrs; type: ADME, organism-based; conditions: in vivo; procedure, shortened: as §1
Lung [33] = test: Biodistribution in ICR mouse lung at 5 to 10 uCi, iv after 2 hrs; type: ADME, organism-based; conditions: in vivo; procedure, shortened: as §1
Liver [34] = test: Biodistribution in ICR mouse liver at 5 to 10 uCi, iv after 2 mins; type: ADME, organism-based; conditions: in vivo; procedure, shortened: as §1
Brain [35] = test: Biodistribution in ICR mouse brain at 5 to 10 uCi, iv after 1 hr; type: ADME, organism-based; conditions: in vivo; procedure, shortened: as §1
Lung [36] = test: Biodistribution in ICR mouse lung at 5 to 10 uCi, iv after 1 hr; type: ADME, organism-based; conditions: in vivo; procedure, shortened: as §1
Heart [37] = test: Biodistribution in ICR mouse heart at 5 to 10 uCi, iv after 30 mins; type: ADME, organism-based; conditions: in vivo, 0.5 h; procedure, shortened: as §1
Spleen [38] = test: Biodistribution in ICR mouse spleen at 5 to 10 uCi, iv after 2 mins; type: ADME, organism-based; conditions: in vivo; procedure, shortened: as §1
Heart [39] = test: Biodistribution in ICR mouse heart at 5 to 10 uCi, iv after 2 hrs; type: ADME, organism-based; conditions: in vivo; procedure, shortened: as §1
Thyroid gland [40] = test: Biodistribution in ICR mouse thyroid at 5 to 10 uCi, iv after 30 mins; type: ADME, organism-based; conditions: in vivo, 0.5 h; procedure, shortened: as §1
Muscle tissue [41] = test: Biodistribution in ICR mouse muscle at 5 to 10 uCi, iv after 2 mins; type: ADME, organism-based; conditions: in vivo; procedure, shortened: as §1
Kidney [42] = test: Biodistribution in ICR mouse kidney at 5 to 10 uCi, iv after 2 mins; type: ADME, organism-based; conditions: in vivo; procedure, shortened: as §1

CNc1ccc(-c2cn(-c3ccc(OCCOCCOCCF)cc3)nn2)cc1
pKi [1]: 7.52

CNc1ccc(-c2cn(-c3ccc([125I])cc3)nn2)cc1
Drug uptake (Zone of skin [2]): 1.6 % ID/g
Drug uptake (Heart [3]): 1.1 % ID/g
Drug uptake (Liver [4]): 6.46 % ID/g
Drug uptake (Liver [5]): 11.1 % ID/g
Drug uptake (Liver [6]): 6 % ID/g
Drug uptake (Heart [7]): 7.45 % ID/g
Drug uptake (Lung [8]): 4.86 % ID/g
Drug uptake (Lung [9]): 16 % ID/g
Drug uptake (Blood [10]): 2.06 % ID/g
Drug uptake (Blood [11]): 4.45 % ID/g
Drug uptake (Thyroid gland [12]): 4.38 % ID/g
Drug uptake (Kidney [13]): 3.71 % ID/g
Drug uptake (Blood [14]): 2.04 % ID/g
Drug uptake (Muscle tissue [15]): 0.47 % ID/g
Drug uptake (Kidney [16]): 2.91 % ID/g
Drug uptake (Brain [17]): 9.4 % ID/g
Drug uptake (Thyroid gland [18]): 62.1 % ID/g
logP [19]: 3
Drug uptake (Spleen [20]): 1.8 % ID/g
Drug uptake (Muscle tissue [21]): 1.07 % ID/g
Drug uptake (Spleen [22]): 1.16 % ID/g
Drug uptake (Zone of skin [23]): 1.81 % ID/g
Drug uptake (Spleen [24]): 1.24 % ID/g
Drug uptake (Blood [25]): 3.04 % ID/g
Drug uptake (Zone of skin [26]): 1.05 % ID/g
Drug uptake (Zone of skin [27]): 2.34 % ID/g
Drug uptake (Kidney [28]): 6.43 % ID/g
Drug uptake (Thyroid gland [29]): 54.2 % ID/g
Drug uptake (Muscle tissue [30]): 0.56 % ID/g
Drug uptake (Brain [31]): 1.66 % ID/g
Drug uptake (Brain [32]): 0.43 % ID/g
Drug uptake (Lung [33]): 2.83 % ID/g
Drug uptake (Liver [34]): 20.7 % ID/g
Drug uptake (Brain [35]): 0.7 % ID/g
Drug uptake (Lung [36]): 2.82 % ID/g
Drug uptake (Heart [37]): 1.79 % ID/g
Drug uptake (Spleen [38]): 4.9 % ID/g
Drug uptake (Heart [39]): 0.89 % ID/g
Drug uptake (Thyroid gland [40]): 11.5 % ID/g
Drug uptake (Muscle tissue [41]): 0.83 % ID/g
Drug uptake (Kidney [42]): 13.4 % ID/g

CN(C)c1ccc(-c2cn(-c3ccc(OCCOCCOCCF)cc3)nn2)cc1
pKi [1]: 8.08

CN(C)c1ccc(-c2cn(-c3ccc(OCCCO)cc3)nn2)cc1
pKi [1]: 7.12

CN(C)c1ccc(-c2cn(-c3ccc(OCCCF)cc3)nn2)cc1
pKi [1]: 8.21

CN(C)c1ccc(-c2cn(-c3ccc(I)cc3)nn2)cc1
pKi [1]: 8.10
